B1: NELF-E aptamer (parent)
chain: CCCAACGACUGCCGAGCGAGAUUACGCUUGAGCGCCCCACUGAGGAUGCCCACGGGCGAUUGGGGCACGG

What is called Kd is the free concentration of one partner at which half of the binding sites on the other are occupied at equilibrium, for simple one-to-one binding.

Variants of B1 are the subject of this data set. Put plainly: HiTS-RAP. As to conditions: with NELF-E (Drosophila). An outline of the steps: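 Aptamer DNA templates carrying a T7 promoter and ter site were sequenced on an Illumina GAIIx flowcell, then transcribed in situ by T7 RNA polymerase and halted by GST-Tus (30 minutes, 37°C). Clusters were imaged after 30-minute room-temperature equilibration with NELF-E-mOrange at 0.064 to 1000 nM in HEPES binding buffer, and only the first binding curve was used. Intensities were normalised to sequencing intensity and averaged per sequence. Kd came from weighted Hill fits, keeping fits with variance below 1,000,000.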
Consider CCCAACGACUGCCGAGCGAGAUUACGCUUGAGCGCCCCACUGGUGAUGCCCACGGGCGAUUGGGGCACGG [A43G G44U], for which the Kd stood at 0.00597 µM.
In the case of CCCAACGACUGCCGAGCGAGAUUACGCUUGAGCGCCCCACUGGGGAUGCCCACGGGCGACUGGGGCACGG [A43G U60C] it was 0.0201 µM; in that of CCCAACGACUGCCGAGCGAGAUUACGCUUGAGCGCCCCACAGAGGAUGCCCACGGGCGAUUGGGGUACGG [U41A C66U], 0.0857 µM; in that of CCCAACGACUGCCGAGCGAGAUUACGCUUGAGCGCCCCACUGUGGAUGCCCACGGGCGAUUGGGGCUCGG [A43U A67U], 0.0371 µM.
As to CCCAACGACUGCCGAGCGAGAUUACGCUUGAGCGCCCCAUUGAGGAUGCCCACGGGCGAUUGGGGCACGG [C40U], the Kd is 0.0566 µM.
Regarding CCCAACGACUGCCGAGCGAGAUUACGCUUGAGCGCCCCAGUGAGGAUGCCCACGGGCGAUUGGGGCACGG [C40G], the Kd worked out at 0.00555 µM.
As to CCCAACGACUGCCGAGCGAGAUUACGCUUGAGCGCCCCAAUGAGGAUGCCCACGGGCGAUUGGGGCACGG [C40A], the Kd came out at 0.0713 µM.
For CCCAACGACUGCCGAGCGAGAUUACGCUUGAGCGCCCCACGGAGGAUGCCCACGGGCGAUAGGGGCACGG [U41G U61A] the value was 0.0349 µM; for CCCAACGACUGCCGAGCGAGAUUACGCUUGAGCGCCCCACGGAGGAUGCCCACGGGCGAUUGGCGCACGG [U41G G64C], 0.0071 µM.
Turning to CCCAACGACUGCCGAGCGAGAUUACGCUUGAGCGCCCCACGGAGGAUGCCCACGGGCGAUUGGAGCACGG [U41G G64A], the Kd stood at 0.00638 µM.
For CCCAACGACUGCCGAGCGAGAUUACGCUUGAGCGCCCCACGGAGGAUGCCCACGGGCGAUUGGUGCACGG [U41G G64U] the value was 0.00528 µM; for CCCAACGACUGCCGAGCGAGAUUACGCUUGAGCGCCCCACGGAGGGUGCCCACGGGCGAUUGGGGCACGG [U41G A46G], 0.0262 µM.
Turning to CCCAACGACUGCCGAGCGAGAUUACGCUUGAGCGCCCCACGGAGGUUGCCCACGGGCGAUUGGGGCACGG [U41G A46U], the Kd amounted to 0.0629 µM.
With CCCAACGACUGCCGAGCGAGAUUACGCUUGAGCGCCCCACGGAGGAUGCCCACGGGCGGUUGGGGCACGG [U41G A59G], the dissociation constant (Kd) was 0.0351 µM.
Turning to CCCAACGACUGCCGAGCGAGAUUACGCUUGAGCGCCCCACGGAGGAUGCCCACGGGCGUUUGGGGCACGG [U41G A59U], the Kd is 0.0317 µM.
In the case of CCCAACGACUGCCGAGCGAGAUUACGCUUGAGCGCCCCGCGGAGGAUGCCCACGGGCGAUUGGGGCACGG [A39G U41G] it was 0.00674 µM; in that of CCCAACGACUGCCGAGCGAGAUUACGCUUGAGCGCCCCACGGAGGAUGUCCACGGGCGAUUGGGGCACGG [U41G C49U], 0.028 µM.
In the case of CCCAACGACUGCCGAGCGAGAUUACGCUUGAGCGCCCCACAGAGGAUGCCCACGGGCGAUUGGGGCUCGG [U41A A67U] it was 0.0594 µM; in that of CCCAACGACUGCCGAGCGAGAUUACGCUUGAGCGCCCCACGGAGGAUGCCCACGUGCGAUUGGGGCACGG [U41G G55U], 0.0072 µM; in that of CCCAACGACUGCCGAGCGAGAUUACGCUUGAGCGCCCCACGGAGGAUGCCCACGCGCGAUUGGGGCACGG [U41G G55C], 0.00695 µM.
Consider CCCAACGACUGCCGAGCGAGAUUACGCUUGAGCGCCCCACGGAGGAUGCCCACGAGCGAUUGGGGCACGG [U41G G55A], for which the Kd worked out at 0.00784 µM.
In the case of CCCAACGACUGCCGAGCGAGAUUACGCUUGAGCGCCCCACGGAGGAUACCCACGGGCGAUUGGGGCACGG [U41G G48A] it was 0.00762 µM.
Turning to CCCAACGACUGCCGAGCGAGAUUACGCUUGAGCGCCCCACGGAGGAUGCCCACGGGCGAUUAGGGCACGG [U41G G62A], the Kd worked out at 0.0199 µM.
For CCCAACGACUGCCGAGCGAGAUUACGCUUGAGCGCCCCACGGAGGAUGCCCACAGGCGAUUGGGGCACGG [U41G G54A] the value was 0.0181 µM.
In the case of CCCAACGACUGCCGAGCGAGAUUACGCUUGAGCGCCCCACGGAGGAUGCCCACGGGUGAUUGGGGCACGG [U41G C57U] it was 0.00691 µM.
In the case of CCCAACGACUGCCGAGCGAGAUUACGCUUGAGCGCCCCUCUGAGGAUGCCCACAGGCGAUUGGGGCACGG [A39U G54A] it was 0.0393 µM; in that of CCCAACGACUGCCGAGCGAGAUUACGCUUGAGCGCCCCUCUGAGGAUGCCCACGGGCGAUUGGGGCUCGG [A39U A67U], 0.055 µM; in that of CCCAACGACUGCCGAGCGAGAUUACGCUUGAGCGCCCCUCUGAGGAUGCCCACGGGCGAUUGGGGCGCGG [A39U A67G], 0.0273 µM.
As to CCCAACGACUGCCGAGCGAGAUUACGCUUGAGCGCCCCACUCAGGAUGCCCACGGGCGAUUGGGGCACGG [G42C], the Kd is 0.0442 µM.
In the case of CCCAACGACUGCCGAGCGAGAUUACGCUUGAGCGCCCCACUAAGGAUGCCCACGGGCGAUUGGGGCACGG [G42A] it was 0.0494 µM; in that of CCCAACGACUGCCGAGCGAGAUUACGCUUGAGCGCCCCACUUAGGAUGCCCACGGGCGAUUGGGGCACGG [G42U], 0.0105 µM.
For CCCAACGACUGCCGAGCGAGAUUACGCUUGAGCGCCCCACAGAGGAUGCCCUCGGGCGAUUGGGGCACGG [U41A A52U], the dissociation constant Kd was found to be 0.081 µM.
For CCCAACGACUGCCGAGCGAGAUUACGCUUGAGCGCCCCGCUGAGGAUGCCCACGGGCGAUCGGGGCACGG [A39G U61C] the value was 0.00889 µM; for CCCAACGACUGCCGAGCGAGAUUACGCUUGAGCGCCCCACGGAGGAUGCCCAUGGGCGAUUGGGGCACGG [U41G C53U], 0.00362 µM.
Turning to CCCAACGACUGCCGAGCGAGAUUACGCUUGAGCGCCCCACGGAGGAUGCCCACGGGCGAUUGGGGCUCGG [U41G A67U], the Kd was 0.007 µM.
In the case of CCCAACGACUGCCGAGCGAGAUUACGCUUGAGCGCCCCACGGAGGAUGCCCACGGGCGAUUGGGGCGCGG [U41G A67G] it was 0.00635 µM.
Take CCCAACGACUGCCGAGCGAGAUUACGCUUGAGCGCCCCACGGAGGAUGCCUACGGGCGAUUGGGGCACGG [U41G C51U]: the Kd was determined as 0.00726 µM.
In the case of CCCAACGACUGCCGAGCGAGAUUACGCUUGAGCGCCCCACGGAGGAUGCCCACGGGCGAUUGGGACACGG [U41G G65A] it was 0.0069 µM; in that of CCCAACGACUGCCGAGCGAGAUUACGCUUGAGCGCCCCACGGAGGAUGCCCACGGGCGAUUGGGUCACGG [U41G G65U], 0.006 µM.

The record behind these values is the RNAGym collection of RNA variant scans (doi:10.1038/nmeth.2970).
